This is an account of results in ChEMBL document CHEMBL1955756, “Design and synthesis of novel sulfonamide-containing bradykinin hB(2) receptor antagonists. Synthesis and structure-relationships of α,α-tetrahydropyranylglycine” (Bioorg Med Chem, 2012).

The target in test [1] is T1, B2 bradykinin receptor (Homo sapiens, UniProt P30411).
T1 sequence (P30411 whole entry): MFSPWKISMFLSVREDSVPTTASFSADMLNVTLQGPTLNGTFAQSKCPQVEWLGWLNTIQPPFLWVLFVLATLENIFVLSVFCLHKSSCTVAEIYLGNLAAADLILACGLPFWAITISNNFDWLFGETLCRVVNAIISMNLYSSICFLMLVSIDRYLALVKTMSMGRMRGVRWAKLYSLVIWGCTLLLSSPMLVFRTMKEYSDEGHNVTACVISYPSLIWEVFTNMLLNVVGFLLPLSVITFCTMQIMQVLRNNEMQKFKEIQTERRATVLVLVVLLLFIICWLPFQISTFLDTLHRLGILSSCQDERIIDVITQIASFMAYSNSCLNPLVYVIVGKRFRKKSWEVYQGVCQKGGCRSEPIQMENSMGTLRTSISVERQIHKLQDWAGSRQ
The test is described as follows: Antagonist activity at human bradykinin B2 receptor expressed in dhfr-deficient CHO cells assessed as inhibition of bradykinin-induced inositol monophosphate accumulation preincubated for 15 mins prior bradykinin induction measured after 40 mins by liquid scintillation spectrometry. In kind it is functional, cell-based. Particulars: read-out: pA2 (converted). Put shortly:
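CHOdhfr-/hB2R cells (1.8×10^5/well) plated overnight at 37 °C, labelled 24 h with myo-[3H]inositol (1 uCi/well). Antagonist pre-incubation 15 min, then BK 1×10^-11 to 1×10^-5 M for 40 min at 37 °C in Hepes pH 7.4 buffer with 25 mM LiCl. IP1 radioactivity by liquid scintillation. Agonist curves fitted for EC50; pA2 = log(CR−1) − log[antagonist].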

For test [2], the target named is T2, B2 bradykinin receptor (Homo sapiens) (UniProt P30411).
T2 sequence (whole entry): T1 sequence (P30411 whole entry)
Briefly: Reversible antagonist activity at human bradykinin B2 receptor expressed in dhfr-deficient CHO cells assessed as inhibition of bradykinin-induced inositol monophosphate accumulation at 3 uM preincubated for 15 mins prior bradykinin induction measured after 15 mins washout by liquid scintillation spectrometry. In kind it is functional, cell-based. The procedure, abridged: (§1)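 Washout in the IP accumulation assay in CHO/hB2R cells: antagonist (3 µM or 100 nM) pre-incubated 15 min, with medium then fully replaced every 15 min in washed cells. BK (2 nM) added and the reaction stopped after one hour; IP formed quantified. Expressed as % inhibition of time-matched BK responses in vehicle-pre-incubated cells.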

Test [3] addresses T3, B1 bradykinin receptor (Homo sapiens, UniProt P46663).
T3 sequence (P46663 whole entry): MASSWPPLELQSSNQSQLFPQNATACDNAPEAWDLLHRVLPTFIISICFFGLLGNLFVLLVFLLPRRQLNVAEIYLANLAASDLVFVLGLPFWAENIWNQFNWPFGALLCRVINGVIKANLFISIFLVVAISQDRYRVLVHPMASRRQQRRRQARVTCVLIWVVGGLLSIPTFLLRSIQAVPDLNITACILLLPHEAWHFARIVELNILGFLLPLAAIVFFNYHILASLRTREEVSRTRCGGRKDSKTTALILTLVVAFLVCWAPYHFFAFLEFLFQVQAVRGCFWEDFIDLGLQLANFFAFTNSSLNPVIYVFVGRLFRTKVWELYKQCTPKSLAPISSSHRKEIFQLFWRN
Briefly: Displacement of [3H][desArg9]Lys-Bradykinin from human bradykinin B1 receptor expressed in CHO cells. In kind it is cell-based.

Test [4] deals with T2, B2 bradykinin receptor (Homo sapiens). The test is described as follows: Reversible antagonist activity at human bradykinin B2 receptor expressed in dhfr-deficient CHO cells assessed as inhibition of bradykinin-induced inositol monophosphate accumulation at 3 uM preincubated for 15 mins prior bradykinin induction measured after 30 mins washout by liquid scintillation spectrometry. In kind it is functional, cell-based. Put shortly:
as §1

For test [5] the target is unchanged. The test is described as follows: Reversible antagonist activity at human bradykinin B2 receptor expressed in dhfr-deficient CHO cells assessed as inhibition of bradykinin-induced inositol monophosphate accumulation at 3 uM preincubated for 15 mins prior bradykinin induction measured after 45 mins washout by liquid scintillation spectrometry. In kind it is functional, cell-based. Put shortly:
as §1

For test [6], the target named is T1, B2 bradykinin receptor. The test is described as follows: Displacement of [3H]-Bradykinin from human bradykinin B2 receptor expressed in CHO cells membrane after 60 mins by scintillation counting. In kind it is cell membranes.
The target in test [7] is T4, B2 bradykinin receptor (Cavia porcellus, UniProt O70526).
T4 sequence (O70526 whole entry): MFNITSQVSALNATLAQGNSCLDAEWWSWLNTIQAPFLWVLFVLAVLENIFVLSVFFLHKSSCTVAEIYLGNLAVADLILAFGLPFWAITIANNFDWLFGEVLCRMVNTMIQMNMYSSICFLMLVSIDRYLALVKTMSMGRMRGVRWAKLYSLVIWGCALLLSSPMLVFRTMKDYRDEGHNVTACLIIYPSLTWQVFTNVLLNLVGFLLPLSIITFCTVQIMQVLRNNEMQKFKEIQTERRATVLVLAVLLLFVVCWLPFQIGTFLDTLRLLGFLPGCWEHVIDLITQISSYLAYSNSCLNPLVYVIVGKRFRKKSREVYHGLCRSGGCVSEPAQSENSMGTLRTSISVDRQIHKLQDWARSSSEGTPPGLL
The test is described as follows: Antagonist activity at guinea pig bradykinin B2 receptor in longitudinal smooth muscle assessed as inhibition of bradykinin-induced contractile responses. In kind it is functional. Particulars: read-out: pA2 (converted).

Test [8] concerns Cavia porcellus. Briefly: Inhibition of bradykinin-induced bronchoconstriction in anesthetized Dunkin-Hartley guinea pig at […], it 5 mins prior bradykinin-induction for every 30 mins up to 210 mins. In kind it is functional, organism-based. The procedure, abridged: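 Anaesthetized male Dunkin Hartley guinea pigs, 350–400 g. Compound given intratracheally, then repeated iv BK challenges (10 nmol/kg) with bronchoconstriction recorded.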

Test [9] deals with T2, B2 bradykinin receptor (Homo sapiens). Briefly: Reversible antagonist activity at human bradykinin B2 receptor expressed in dhfr-deficient CHO cells assessed as inhibition of bradykinin-induced inositol monophosphate accumulation at 100 nM preincubated for 15 mins prior bradykinin induction measured after 30 mins washout by liquid scintillation spectrometry. In kind it is functional, cell-based. Put shortly:
as §1

Test [10] has the same target. The test is described as follows: Reversible antagonist activity at human bradykinin B2 receptor expressed in dhfr-deficient CHO cells assessed as inhibition of bradykinin-induced inositol monophosphate accumulation at 100 nM preincubated for 15 mins prior bradykinin induction measured after 45 mins washout by liquid scintillation spectrometry. In kind it is functional, cell-based. Put shortly: as §1

Test [11] shares this target. Briefly: Reversible antagonist activity at human bradykinin B2 receptor expressed in dhfr-deficient CHO cells assessed as inhibition of bradykinin-induced inositol monophosphate accumulation at 100 nM preincubated for 15 mins prior bradykinin induction measured after 15 mins washout by liquid scintillation spectrometry. In kind it is functional, cell-based. The procedure, abridged:
as §1

Activity calls are given as the source filed them. The calls are words filed in the database; no cut-off is given here.

With `Cc1cc(C)c2cccc(OCc3c(Cl)ccc(S(=O)(=O)NC4(C(=O)N5CCC(CCCC[N+](C)(C)C)CC5)CCOCC4)c3Cl)c2n1`, the Kb in [1] is 3.98 nM. In addition, the figures for the inhibition in test [2], in test [4] and in test [5] were 23%, 6% and -0%, respectively. Further, the Ki in test [3] was above 10000 nM; in test [6], 0.631 nM.

`Cc1cc(C)c2cccc(OCc3c(Cl)ccc(S(=O)(=O)NC4(C(=O)N5CCN(C(=O)CCCC[N+](C)(C)C)CC5)CCOCC4)c3Cl)c2n1`: the results for the Kb in test [7] and in test [1] were 0.0631 nM and 0.316 nM, respectively. In [8], the inhibition entry was “inactive”. For the same molecule, the values for the Ki in test [3] and in test [6] were above 10000 nM and 0.0794 nM, respectively.

For the molecule `Cc1cc(C)c2cccc(OCc3c(Cl)ccc(S(=O)(=O)NC4(C(=O)N5CC[N+]6(CCCCC6)CC5)CCOCC4)c3Cl)c2n1`, the Kb in test [1] is 2.63 nM. Also, the Ki was above 10000 nM in test [3] and 0.398 nM in test [6]. Besides, the inhibition in test [9] is 9%; in test [10], -0%; in [11], 72%.
